Like-named read-outs stand apart in the source and are kept apart here.
Legend:
Oct1+/+ and Oct1-/- mice = assay: Toxicity study of oxaliplatin in Oct1+/+ and Oct1-/- mice; type: in vivo, mouse; details: 6 mg/kg i.p. once daily for 5 days
[1] = tested on: primary mouse hepatocytes; type: in vitro ADME; details: 30 min exposure
[2] = Tissue accumulation of platinum in Oct1+/+ and Oct1-/- mice; type: in vivo, mouse; details: 1 h after 8 mg/kg i.v.
How it was run: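 Male FVB Oct1+/+ and Oct1-/- mice (8 weeks) were given 8 mg/kg in saline i.v. by tail vein and killed 1 h later. Liver, kidney, heart, lung, brain, intestine, spleen and muscle were snap-frozen. Total Pt was measured by ICP-MS in 10–30 mg tissue and reported as nmol/g tissue; plasma was reported in μM.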

Question: Which “relative body weight loss” value (Oct1+/+ and Oct1-/- mice; Oct1+/+ mice) does the source give for O=C1[O][Pt]2([NH][C@@H]3CCCC[C@H]3[NH]2)[O]C1=O [oxaliplatin, Oxaliplatin, reference compound] here?
Answer: The value was 15.1%.

Question: And the “relative body weight loss” value (Oct1+/+ and Oct1-/- mice; Oct1-/- mice)?
Answer: The value was 6.8%.

Question: And the liver histopathology examination (Oct1+/+ and Oct1-/- mice; either Oct1+/+ or Oct1-/- mice)?
Answer: The liver histopathology examination was “no clear sign of liver damage”.

Question: What about the “hepatocellular uptake rate, wild-type as fold of Oct1-/-” value ([1]; 1 μM) of the same compound?
Answer: The value was 1.8 fold.

Question: And the “hepatocellular uptake rate, wild-type as fold of Oct1-/-” value ([1]; 5 μM)?
Answer: The value was 1.4 fold.

Question: And the hepatocellular uptake rate ([1]; hepatocytes from Oct1-/- mice, 1 μM)?
Answer: The hepatocellular uptake rate was 0.855 ± 0.184 pmol/mg protein/hr.

Question: And the hepatocellular uptake rate ([1]; hepatocytes from Oct1-/- mice, 5 μM)?
Answer: The hepatocellular uptake rate was 3.97 ± 0.500 pmol/mg protein/hr.

Question: And the hepatocellular uptake rate ([1]; hepatocytes from Oct1 wild-type mice, 1 μM)?
Answer: The hepatocellular uptake rate was 1.54 ± 0.300 pmol/mg protein/hr.

Question: And the hepatocellular uptake rate ([1]; hepatocytes from Oct1 wild-type mice, 5 μM)?
Answer: Its hepatocellular uptake rate is 5.55 ± 0.384 pmol/mg protein/hr.

Question: And the plasma concentration ([2]; Oct1+/+ mice)?
Answer: The plasma concentration was 5.96 ± 0.54 µM.

Question: What about the plasma concentration ([2]; Oct1-/- mice) of the same compound?
Answer: Its plasma concentration is 6.69 ± 0.62 µM.
